Structures are written as SMILES. Activity calls are given as the source filed them. No cut-off for these calls is given here.

Tested on in the first assay: not listed separately
Put plainly: (§1) Antiinflammatory activity in human neutrophils assessed as inhibition of fMLP/CB-induced superoxide anion generation after 5 mins by spectrophotometry. The conditions noted are these: Neutrophil. In kind it is functional, cell-based. An outline of the steps: (§2)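 Cells with 0.5 mg/mL ferricytochrome c and 1 mM Ca2+ equilibrated 37 °C for 2 min, compound added 5 min, then cytochalasin B (1 μg/mL) 3 min before FMLP (100 nM) activation for 10 min. SOD-inhibitable ferricytochrome c reduction monitored continuously at 550 nm under stirring; IC50 from 50% inhibition; n = 3.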
One may read the IC50 as the concentration that gives 50% inhibition. For `O=c1cccc(/C=C/c2ccccc2)o1`, the IC50 worked out at 11.6 µM.

Turning to `O=C1C=CC(O)[C@H](/C=C/c2ccccc2)O1` (stereo partly specified), the half-maximal inhibitory concentration (IC50) worked out at 8.1 µM.

Turning to `O=C1C=CC[C@@H]([C@@H]2O[C@H]2c2ccccc2)O1`, the half-inhibitory concentration (IC50) turned out to be 21.2 µM.

As for `O=C1C=CC[C@@H](/C=C/c2ccccc2)O1`, the IC50 came out at 8.3 µM.

Turning to `CNC(=O)c1cc(Oc2ccc(NC(=O)Nc3ccc(Cl)c(C(F)(F)F)c3)cc2)ccn1` [SORAFENIB], the IC50 was 6.3 µM.

For `O=C1C=CC[C@@H]([C@H](O)[C@H](Cl)c2ccccc2)O1`, the IC50 is 30 µM.

The next assay has as its system Neutrophil. The description is as §1. Format: functional, cell-based.
Settings: not given
The gist of the method:
as §2
As to `CO[C@@H](c1ccccc1)[C@H](O)[C@@H]1CC=CC(=O)O1`, the inhibition entry is “inactive”.

As for `O=C1C[C@H]2C[C@H](O1)[C@H](O)[C@@H](c1ccccc1)O2`, the inhibition result was “inactive”.

Take `O=C1C=CC[C@@H]([C@@H](O)[C@@H](O)c2ccccc2)O1`: the inhibition result is “inactive”.

In the case of `O=C1C=CC[C@@H]([C@H](O)[C@@H](O)c2ccccc2)O1`, the inhibition result is “inactive”.

For the compound `CO[C@H](c1ccccc1)[C@@H](O)[C@@H]1CC=CC(=O)O1`, the inhibition entry was “inactive”.

Tested on in another assay: not listed separately
In words: (§3) Antiinflammatory activity in human neutrophils assessed as inhibition of fMLP/CB-induced elastase release after 5 mins by spectrophotometry. Format: functional, cell-based. The following applies: Neutrophil. An outline of the steps:
(§4)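 Neutrophils equilibrated with MeOSuc-Ala-Ala-Pro-Val-p-nitroanilide (100 μM) at 37 °C for 2 min, then exposed to compound 5 min. Activated with CB (0.5 μg/mL) plus FMLP (100 nM). Elastase release (azurophilic degranulation) followed as absorbance change at 405 nm; IC50 = concentration giving 50% inhibition; n = 3.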
For `O=c1cccc(/C=C/c2ccccc2)o1`, the IC50 stood at 6.8 µM.

Turning to `O=C1C=CC(O)[C@H](/C=C/c2ccccc2)O1` (stereo partly specified), the 50% inhibitory concentration (IC50) worked out at 14.6 µM.

Take `O=C1C=CC[C@@H]([C@@H]2O[C@H]2c2ccccc2)O1`: the half-maximal inhibitory concentration (IC50) stood at 19.8 µM.

Take `O=C1C=CC[C@@H](/C=C/c2ccccc2)O1`: the 50% inhibitory concentration (IC50) is 15.4 µM.

Take `CNC(=O)c1cc(Oc2ccc(NC(=O)Nc3ccc(Cl)c(C(F)(F)F)c3)cc2)ccn1` [SORAFENIB]: the IC50 was determined as 1.9 µM.

The test system of a further assay is Neutrophil. The assay is described as §3. Format: functional, cell-based.
Settings: not given
The gist of the method:
as §4
For `CO[C@@H](c1ccccc1)[C@H](O)[C@@H]1CC=CC(=O)O1`, the inhibition result is “inactive”.

`O=C1C[C@H]2C[C@H](O1)[C@H](O)[C@@H](c1ccccc1)O2`: the inhibition entry is “inactive”.

With `O=C1C=CC[C@@H]([C@@H](O)[C@@H](O)c2ccccc2)O1`, the inhibition result was “inactive”.

`O=C1C=CC[C@@H]([C@H](O)[C@@H](O)c2ccccc2)O1`: the inhibition entry was “inactive”.

In the case of `CO[C@H](c1ccccc1)[C@@H](O)[C@@H]1CC=CC(=O)O1`, the inhibition entry was “inactive”.

In the next assay the test system is HepG2. Put plainly: Cytotoxicity against human HepG2 cells after 72 hrs by MTT assay. Format: functional, cell-based.
Settings: not given
The gist of the method: (§5)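 Hep G2 and MDA-MB-231 plated at 1 × 10^4 cells per well in triplicate with various compound concentrations. At 72 h medium removed, MTT (0.5 mg/mL) added for 1 h at 37 °C, crystals solubilized in DMSO, absorbance at 550 nm. Doxorubicin control; IC50 as mean of triplicates.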
On the technique in general: Formazan colour is commonly taken as a measure of viable cells.
On to `O=C1C[C@H]2C[C@H](O1)[C@H](O)[C@@H](c1ccccc1)O2`, for which the result was inactive.

Still in this assay, the particulars now being: HepG2, 72 h.
In turn, `CO[C@@H](c1ccccc1)[C@H](O)[C@@H]1CC=CC(=O)O1` showed an IC50 greater than 10 µM.

As to `O=C1C=CC[C@@H]([C@@H](O)[C@@H](O)c2ccccc2)O1`, the IC50 is greater than 10 µM.

`O=c1cccc(/C=C/c2ccccc2)o1` displayed an IC50 greater than 10 µM.

For `O=C1C=CC(O)[C@H](/C=C/c2ccccc2)O1` (stereo partly specified), the IC50 was greater than 10 µM.

`O=C1C=CC[C@@H]([C@@H]2O[C@H]2c2ccccc2)O1`: the IC50 is greater than 10 µM.

For `O=C1C=CC[C@@H]([C@H](O)[C@@H](O)c2ccccc2)O1`, the IC50 is greater than 10 µM.

Consider `O=C1C=CC[C@@H](/C=C/c2ccccc2)O1`, for which the concentration for half-maximal inhibition (IC50) was greater than 10 µM.

The compound `O=C1C=CC[C@@H]([C@H](O)[C@H](Cl)c2ccccc2)O1` came in with a half-maximal inhibitory concentration (IC50) greater than 10 µM.

The compound `CO[C@H](c1ccccc1)[C@@H](O)[C@@H]1CC=CC(=O)O1` registered a concentration for half-maximal inhibition (IC50) greater than 10 µM.

For the next assay, the system named is MDA-MB-231. Put plainly: Cytotoxicity against human MDA-MB-231 cells after 72 hrs by MTT assay.
Settings: not given
In kind it is functional, cell-based. An outline of the steps: as §5
On to `O=C1C[C@H]2C[C@H](O1)[C@H](O)[C@@H](c1ccccc1)O2`, for which the outcome was inactive.

Still in this assay, the particulars now being: MDA-MB-231, 72 h.
In turn, `CO[C@@H](c1ccccc1)[C@H](O)[C@@H]1CC=CC(=O)O1` registered an IC50 greater than 10 µM.

On to `O=C1C=CC[C@@H]([C@@H](O)[C@@H](O)c2ccccc2)O1`, for which the IC50 is greater than 10 µM.

With `O=c1cccc(/C=C/c2ccccc2)o1`, the IC50 was greater than 10 µM.

Consider `COc1cccc2c1C(=O)c1c(O)c3c(c(O)c1C2=O)C[C@@](O)(C(=O)CO)C[C@@H]3O[C@H]1C[C@H](N)[C@H](O)[C@H](C)O1` [DOXORUBICIN], for which the half-inhibitory concentration (IC50) stood at 0.88 µM.

Consider `O=C1C=CC(O)[C@H](/C=C/c2ccccc2)O1` (stereo partly specified), for which the IC50 was greater than 10 µM.

Turning to `O=C1C=CC[C@@H]([C@@H]2O[C@H]2c2ccccc2)O1`, the half-inhibitory concentration (IC50) is greater than 10 µM.

In turn, `O=C1C=CC[C@@H](/C=C/c2ccccc2)O1` came in with a half-inhibitory concentration (IC50) greater than 10 µM.

`O=C1C=CC[C@@H]([C@H](O)[C@H](Cl)c2ccccc2)O1` yielded a half-inhibitory concentration (IC50) greater than 10 µM.

As for `CO[C@H](c1ccccc1)[C@@H](O)[C@@H]1CC=CC(=O)O1`, the IC50 is greater than 10 µM.

Another assay concerns A549. In words: Cytotoxicity against human A549 cells after 72 hrs by MTT assay. Format: functional, cell-based.
Settings: not given
The gist of the method: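 A549 seeded at 5 × 10^3 cells per well in triplicate, exposed to various compound concentrations. After 72 h medium replaced by MTT (0.5 mg/mL), 1 h at 37 °C; formazan dissolved in DMSO, absorbance read at 550 nm. Doxorubicin control; IC50 as mean of triplicates.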
Consider `O=C1C[C@H]2C[C@H](O1)[C@H](O)[C@@H](c1ccccc1)O2`, for which the outcome was inactive.

The assay is the same for the next values; noted with them: A549, 72 h.
As for `CO[C@@H](c1ccccc1)[C@H](O)[C@@H]1CC=CC(=O)O1`, the IC50 was greater than 10 µM.

Take `O=C1C=CC[C@@H]([C@@H](O)[C@@H](O)c2ccccc2)O1`: the half-maximal inhibitory concentration (IC50) is greater than 10 µM.

`O=c1cccc(/C=C/c2ccccc2)o1` came in with a concentration for half-maximal inhibition (IC50) greater than 10 µM.

The compound `COc1cccc2c1C(=O)c1c(O)c3c(c(O)c1C2=O)C[C@@](O)(C(=O)CO)C[C@@H]3O[C@H]1C[C@H](N)[C@H](O)[C@H](C)O1` [DOXORUBICIN] yielded an IC50 of 0.87 µM.

Turning to `O=C1C=CC(O)[C@H](/C=C/c2ccccc2)O1` (stereo partly specified), the IC50 turned out to be 7.9 µM.

Compound `O=C1C=CC[C@@H]([C@@H]2O[C@H]2c2ccccc2)O1` gave a half-maximal inhibitory concentration (IC50) greater than 10 µM.

In turn, `O=C1C=CC[C@@H](/C=C/c2ccccc2)O1` registered an IC50 greater than 10 µM.

In the case of `O=C1C=CC[C@@H]([C@H](O)[C@H](Cl)c2ccccc2)O1`, the concentration for half-maximal inhibition (IC50) is greater than 10 µM.

Consider `CO[C@H](c1ccccc1)[C@@H](O)[C@@H]1CC=CC(=O)O1`, for which the concentration for half-maximal inhibition (IC50) was greater than 10 µM.

The values are drawn from ChEMBL document CHEMBL3352645, “Bioactive 6S-styryllactone constituents of Polyalthia parviflora” (J Nat Prod, 2014).
